Results reported in PubChem BioAssay.
The source made the active and inactive calls. Rule as the data show it, unless noted: active = inhibition above about 30%; inactive = the rest.

Assays:
[1] = HUVEC growth inhibition – cell-based, human, primary screen (AID 575;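 active = viability at or below 30% in both replicate assays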;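 also: 100% = median of untreated cell wells with 0.1% DMSO on each plate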); conditions: HUVEC proliferation, CellTiter-Glo luminescence, 72 h; at 10 µM; stronger effect = lower value
Outline: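 Assay system: Primary human umbilical vein endothelial cells | Quantity: 1250 cells per well | Medium: Supplemented EBM, 2% fetal bovine serum | Detection: CellTiter-Glo luminescence measuring cellular ATP | Read-out: % viability vs DMSO wells | Plate: Collagen-coated 384-well format | Times: 72 h exposure, 37 °C, 5% CO2, 30 min RT equilibration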

[2] = H69AR cell proliferation blockers – human, duplicate replicates, primary screen (AID 580;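 active = viability at or under a set limit in both replicates, limit being median viability minus 3 SD, cut at about 48% in these data, passing the limit was not always enough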;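 also: 100% = mean luminescence of untreated wells and 0% = no signal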); conditions: H69AR lung tumor cells viability, ATP luminescence, 72 h; at 10 µM; stronger effect = lower value
[3] = MRP1 drug-resistance reversers in H69AR cells – cell-based, doxorubicin co-treatment, pilot screen (AID 601;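 active = viability loss from added drug above about 55%, and viability with drug at most 40%, in both replicates, limit read from the data, passing the limit was not always enough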); conditions: CellTiter-Glo, 72 h, at 10 µM; for differential viability (reversal): stronger effect = higher value
[4] = yeast transport mutant growth inhibition pilot in 384-well plates, post-Golgi transport modulator project (AID 636; in the data active = inhibition above about 31%); conditions: absorbance 615 nm, about 18 h, stronger effect = higher value
[5] = growth suppression of yeast trafficking mutant, preliminary HTS, modulators of trafficking downstream of Golgi apparatus project, 1536-format plate, OD 615 nm (AID 637); conditions: yeast transport mutant growth, absorbance 615 nm, 18 h; stronger effect = higher value
[6] = H69AR cells + 2 uM doxorubicin, measured here: viability with 2 uM doxorubicin, stronger effect = lower value
[7] = H69AR cells, compound alone cytotoxicity

| Structure (SMILES) | viability [1] | viability [2] | differential viability (reversal) ([3]; H69AR cells + 2 uM doxorubicin) | viability [3, 6] [%] | viability [3, 7] [%] | inhibition [4] | inhibition [5] |
| --- | --- | --- | --- | --- | --- | --- | --- |
| Cc1ccccc1OCCn1c(=O)oc2ccccc21 | 82.3% (inactive) | 91.5% (inactive) | 16.8% (inactive) | 74.7 | 91.5 | -5.07% (inactive) | 2.38% (inactive) |
| CCOC(=O)CC(C#N)c1cn(C)c2ccccc12 (stereo not given) | 86.6% (inactive) | 88% (inactive) | -4.15% (inactive) | 92.2 | 88 | -6.58% (inactive) | -4.6% (inactive) |
| c1ccc2c(c1)C(=Nn1cnnc1)c1ccccc1-2 | 92.3% (inactive) | 92.4% (inactive) | -4.35% (inactive) | 96.7 | 92.4 | -0.39% (inactive) | -3.02% (inactive) |
| COc1ccc(C(=O)CSc2nnc(CNc3ccc(C)cc3C)o2)cc1 | 86.8% (inactive) | 82.2% (inactive) | 0.595% (inactive) | 81.6 | 82.2 | -2.76% (inactive) | 1.9% (inactive) |
| CN(CC(=O)O)S(=O)(=O)c1cc(Cl)ccc1Cl | 112% (inactive) | 96.8% (inactive) | 12.2% (inactive) | 84.6 | 96.8 | -2.53% (inactive) | -5.24% (inactive) |
| CN(C)c1cccc(N=C2C=C(N3CCOCC3)CC(C)(C)C2)c1 | 106% (inactive) | 91.8% (inactive) | -1.85% (inactive) | 93.7 | 91.8 | -1.04% (inactive) | -8.41% (inactive) |
| Cc1ccc(Nc2nc(CSc3nnc(-c4cccs4)o3)cs2)cc1 | 78.7% (inactive) | 90.5% (inactive) | -1.67% (inactive) | 92.2 | 90.5 | -4.8% (inactive) | -2.22% (inactive) |
| Nc1nc(SCc2ccc(Cl)cc2Cl)n[nH]1 | 85.8% (inactive) | 92.5% (inactive) | 4.17% (inactive) | 88.3 | 92.5 | -7.47% (inactive) | 0.79% (inactive) |
| Cn1c(=O)c2c(nc(-n3ccnc3)n2C)n(C)c1=O | 105% (inactive) | 101% (inactive) | 8.81% (inactive) | 92.7 | 101 | -4.13% (inactive) | 1.59% (inactive) |
| COC(=O)c1c(N)sc(C(=O)N2CCOCC2)c1C | 95.2% (inactive) | 97.7% (inactive) | 6.62% (inactive) | 91 | 97.7 | -0.4% (inactive) | -5.87% (inactive) |
| O=C(CCN1CCN(CCO)CC1)Nc1ccc(OCc2ccccc2)cc1 | 76.5% (inactive) | 88.9% (inactive) | 6.03% (inactive) | 82.9 | 88.9 | -2.6% (inactive) | -6.67% (inactive) |
| NC(=O)c1sc2nc3c(c(-c4ccco4)c2c1N)CCC3 | 75.7% (inactive) | 81.4% (inactive) | -16.8% (inactive) | 98.2 | 81.4 | -5.47% (inactive) | -8.57% (inactive) |
| CC(=O)Nc1cccc(NC(=O)CSc2nnnn2C)c1 | 115% (inactive) | 106% (inactive) | 10.2% (inactive) | 95.9 | 106 | -5.39% (inactive) | 0.95% (inactive) |
| O=C(O)c1cccn2c(=O)c3ccccc3nc12 | 101% (inactive) | 95.8% (inactive) | 4.45% (inactive) | 91.4 | 95.8 | -2.8% (inactive) | -2.22% (inactive) |
| Cc1ccccc1NC(=O)C1CCC(C)(C(=O)O)C1(C)C (stereo not given) | 92.7% (inactive) | 99.8% (inactive) | 0.94% (inactive) | 98.8 | 99.8 | -0.78% (inactive) | -7.3% (inactive) |
| O=C1CC(Cc2ccccc2)C(=O)N1CCc1ccc2c(c1)OCO2 (stereo not given) | 97.7% (inactive) | 102% (inactive) | 4.62% (inactive) | 97.7 | 102 | -5.32% (inactive) | 3.65% (inactive) |
| Cc1ccc(-n2c(-c3ccncc3)nnc2-c2cccs2)cc1 | 95.2% (inactive) | 79.9% (inactive) | 39.3% (inactive) | 40.6 | 79.9 | -6.53% (inactive) | 9.37% (inactive) |
| Cc1cc(/C=c2/sc3nc4ccccc4n3c2=O)c(C)n1-c1ccccn1 | 77.6% (inactive) | 63% (inactive) | -2.23% (inactive) | 65.2 | 63 | 2.4% (inactive) | -0.48% (inactive) |
| O=C(CSc1nc2ccccc2o1)N1CCN(c2ccc(Cl)cc2)CC1 | 92.6% (inactive) | 87.4% (inactive) | 1.47% (inactive) | 85.9 | 87.4 | -1.56% (inactive) | 6.35% (inactive) |
| CC(NC(=O)OCc1ccccc1)C(=O)N1CC(O)CC1C(=O)O (stereo not given) | 82.5% (inactive) | 98.5% (inactive) | 17.6% (inactive) | 81 | 98.5 | -0.39% (inactive) | -1.59% (inactive) |
